Reference: ChEMBL document CHEMBL1144928, “Antimalarial activity of novel 1,2,5,6-tetraoxacycloalkanes and 1,2,5-trioxacycloalkanes” (J Med Chem, 2003)

What was measured:
Mus musculus [1] = experiment: Compound was tested in vitro Antimalarial activity against Plasmodium berghei in infected mice (Mus musculus) administered intraperitoneally; format: functional; settings: ip
How it was run: (§1)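 Mice infected with P. berghei NK 65 strain, in groups of five, were dosed once daily on days 0–3 with a range of concentrations in olive oil. Dosing was intraperitoneal or oral.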

[2] = (§2) Selectivity index was determined; format: functional
How it was run: (§3)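 Selectivity was calculated as the mean EC50 for FM3A cells divided by the mean EC50 for P. falciparum FCR-3.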

Plasmodium falciparum [3] = experiment: In vitro antimalarial activity against […]; format: functional, organism-based
Mus musculus [4] = experiment: Compound was tested in vitro Antimalarial activity against Plasmodium berghei in infected mice (Mus musculus) administered per orally; format: functional; settings: po; how it was run: as §1
Plasmodium falciparum [5] = experiment: In vitro antimalarial activity against Plasmodium falciparum; format: functional, organism-based
How it was run: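 Tested against chloroquine-sensitive P. falciparum FCR-3 strain in culture. EC50 was determined by a previously reported protocol.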

FM3A = experiment: Compound was tested in vitro cytotoxicity against FM3A cell; format: functional, cell-based; settings: Mus musculus
How it was run: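 Cytotoxicity control used mouse mammary tumor FM3A cells in culture. The 50% inhibitory concentration (EC50) was determined by a previously reported protocol.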

[6] = as §2; format: functional; how it was run: as §3; remark: listed apart in the source

Compound	ED50 (Mus musculus [1]) [mg/kg]	ED90 (Mus musculus [1]) [mg/kg]	Selectivity [2]	EC50 (Plasmodium falciparum [3]) [nM]	ED50 (Mus musculus [4]) [mg/kg]	ED90 (Mus musculus [4]) [mg/kg]	EC50 (Plasmodium falciparum [5]) [nM]	EC50 (FM3A) [µM]	EC50 [6] [µM]
c1ccc(C23OOC(C4CCCCC4)OOC2C2CCC3C2)cc1 (stereo unspecified)	70	> 100	52	210	–	–	–	–	–
C[C@@H]1CC[C@H]2[C@@H](C)C(=O)O[C@@H]3O[C@@]4(C)CC[C@@H]1[C@]32OO4 [ARTEMISININ]	5.4	13	1000	–	32	89	–	–	–
Fc1ccc(C2OOC3C4CCC(C4)C3(c3ccccc3)OO2)cc1 (stereo unspecified)	–	–	11	–	–	–	1000	11	–
c1ccc(C2OOC3C4CCC(C4)C3(c3ccccc3)OO2)cc1 (stereo unspecified)	–	–	9	–	–	–	1500	13	–
CC1(CI)CCOC2(c3ccccc3)C3CCC(C3)C2OO1 (stereo unspecified)	–	–	3000	–	–	–	5	15	–
c1ccc(C23OOC4(CCCCC4)OOC2C2CCC3C2)cc1 (stereo unspecified) [TETRACYCLOALKANES]	–	–	24	–	–	–	450	11	–
CC1(C2OOC3C4CCC(C4)C3(c3ccccc3)OO2)CCCC1 (stereo unspecified)	–	–	45	–	–	–	130	5.9	–
c1ccc(C23OOCCCOOC2C2CCC3C2)cc1 (stereo unspecified)	13	50	–	–	> 100	–	190	45	237
CC1(CI)COC2(c3ccccc3)C3CCC(C3)C2OO1 (stereo unspecified)	–	–	11	–	–	–	1000	11	–
CC1(CI)CCOOC2(c3ccccc3)C3CCC(C3)C2OO1 (stereo unspecified)	–	–	73	–	–	–	150	11	–
